Measurements: ChEMBL document CHEMBL1122702, “Radiohalogen-labeled imaging agents. 3. Compounds for measurement of brain blood flow by emission tomography” (J Med Chem, 1984)

Experiments:
Type in all cases: ADME, organism-based
Rattus norvegicus [1] = organism: Rattus norvegicus; test: Ratio of distribution of the [131I]-labeled compound at 5 min in rat lung over uptake in blood; settings: other tissue
Outline: (§1)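 Male Sprague-Dawley rats (200–300 g, fed ad libitum), ether-anesthetized, got a tail-vein bolus of 0.2 mL saline containing 10–20 μCi 131I compound and were decapitated at the stated time. Organs were weighed and gamma-counted against a serially diluted external standard. Organ/blood ratio was calculated from % dose per gram of organ. Animal numbers per time point were 1–4.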

Rattus norvegicus [2] = organism: Rattus norvegicus; test: The uptake of the 131 I-labeled compound at 30 min was evaluated in rat heart as Percent of injected dose per gram in the organ; settings: in vivo, 0.5 h
Outline: (§2)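 Male Sprague-Dawley rats (200–300 g, free access to food and water), lightly ether-anesthetized and restrained, received a 0.2 mL saline tail-vein bolus of 10–20 μCi 131I-labeled compound. They were decapitated at the stated time, and organs were excised, weighed and gamma-counted. Percent injected dose was determined against a calibrated external standard made by serial dilution of the injectate. n = 1–4 rats.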

Rattus norvegicus [3] = organism: Rattus norvegicus; test: The uptake of the 131 I-labeled compound at 30 min was evaluated in rat liver as Percent of injected dose in the total organ; settings: in vivo, 0.5 h; outline: as §2
Rattus norvegicus [4] = organism: Rattus norvegicus; test: The uptake of the 131 I-labeled compound at 30 min was evaluated in rat liver as Percent of injected dose per gram in the organ; settings: in vivo, 0.5 h; outline: as §2
Rattus norvegicus [5] = organism: Rattus norvegicus; test: The uptake of the 131 I-labeled compound at 30 min was evaluated in rat lung as Percent of injected dose per gram in the organ; settings: in vivo, 0.5 h; outline: as §2
Rattus norvegicus [6] = organism: Rattus norvegicus; test: The uptake of the 131 I-labeled compound at 5 min was evaluated in rat liver as Percent of injected dose per gram in the organ; settings: in vivo; outline: as §2
Rattus norvegicus [7] = organism: Rattus norvegicus; test: The uptake of the 131 I-labeled compound at 5 min was evaluated in rat brain as Percent of injected dose in the total organ; settings: in vivo; outline: as §2
Rattus norvegicus [8] = organism: Rattus norvegicus; test: Ratio of distribution of the [131I]-labeled compound at 5 min in rat liver over uptake in blood; settings: other tissue; outline: as §1
Rattus norvegicus [9] = organism: Rattus norvegicus; test: The uptake of the 131 I-labeled compound at 30 min was evaluated in rat heart as Percent of injected dose in the total organ; settings: in vivo, 0.5 h; outline: as §2
Rattus norvegicus [10] = organism: Rattus norvegicus; test: Ratio of distribution of the [131I]-labeled compound at 30 min in rat kidney over uptake in blood; settings: other tissue, 0.5 h; outline: as §1
Rattus norvegicus [11] = organism: Rattus norvegicus; test: The uptake of the 131 I-labeled compound at 5 min was evaluated in rat liver as Percent of injected dose in the total organ; settings: in vivo; outline: as §2
Rattus norvegicus [12] = organism: Rattus norvegicus; test: The uptake of the 131 I-labeled compound at 5 min was evaluated in rat kidney as Percent of injected dose per gram in the organ; settings: in vivo; outline: as §2
Rattus norvegicus [13] = organism: Rattus norvegicus; test: The uptake of the 131 I-labeled compound at 5 min was evaluated in rat blood as Percent of injected dose per gram in the organ; settings: in vivo; outline: as §2
Rattus norvegicus [14] = organism: Rattus norvegicus; test: Ratio of distribution of the [131I]-labeled compound at 30 min in rat heart over uptake in blood; settings: other tissue, 0.5 h; outline: as §1
Rattus norvegicus [15] = organism: Rattus norvegicus; test: The uptake of the 131 I-labeled compound at 30 min was evaluated in rat blood as Percent of injected dose per gram in the organ; settings: in vivo, 0.5 h; outline: as §2
Rattus norvegicus [16] = organism: Rattus norvegicus; test: The uptake of the 131 I-labeled compound at 30 min was evaluated in rat brain as Percent of injected dose in the total organ; settings: in vivo, 0.5 h; outline: as §2
Rattus norvegicus [17] = organism: Rattus norvegicus; test: Ratio of distribution of the [131I]-labeled compound at 5 min in rat heart over uptake in blood; settings: other tissue; outline: as §1
Rattus norvegicus [18] = organism: Rattus norvegicus; test: The uptake of the 131 I-labeled compound at 30 min was evaluated in rat kidney as Percent of injected dose in the total organ; settings: in vivo, 0.5 h; outline: as §2
Rattus norvegicus [19] = organism: Rattus norvegicus; test: The uptake of the 131 I-labeled compound at 5 min was evaluated in rat kidney as Percent of injected dose in the total organ; settings: in vivo; outline: as §2
Rattus norvegicus [20] = organism: Rattus norvegicus; test: The uptake of the 131 I-labeled compound at 30 min was evaluated in rat kidney as Percent of injected dose per gram in the organ; settings: in vivo, 0.5 h; outline: as §2
Rattus norvegicus [21] = organism: Rattus norvegicus; test: The uptake of the 131 I-labeled compound at 5 min was evaluated in rat heart as Percent of injected dose per gram in the organ; settings: in vivo; outline: as §2
Rattus norvegicus [22] = organism: Rattus norvegicus; test: Ratio of distribution of the [131I]-labeled compound at 30 min in rat liver over uptake in blood; settings: other tissue, 0.5 h; outline: as §1
Rattus norvegicus [23] = organism: Rattus norvegicus; test: Ratio of distribution of the [131I]-labeled compound at 30 min in rat lung over uptake in blood; settings: other tissue, 0.5 h; outline: as §1
Rattus norvegicus [24] = organism: Rattus norvegicus; test: The uptake of the 131 I-labeled compound at 5 min was evaluated in rat lung as Percent of injected dose per gram in the organ; settings: in vivo; outline: as §2
Rattus norvegicus [25] = organism: Rattus norvegicus; test: The uptake of the 131 I-labeled compound at 30 min was evaluated in rat brain as Percent of injected dose per gram in the organ; settings: in vivo, 0.5 h; outline: as §2
Rattus norvegicus [26] = organism: Rattus norvegicus; test: Ratio of distribution of the [131I]-labeled compound at 30 min in rat brain over uptake in blood; settings: 0.5 h; outline: as §1
Rattus norvegicus [27] = organism: Rattus norvegicus; test: The uptake of the 131 I-labeled compound at 5 min was evaluated in rat brain as Percent of injected dose per gram in the organ; settings: in vivo; outline: as §2
Rattus norvegicus [28] = organism: Rattus norvegicus; test: Ratio of distribution of the [131I]-labeled compound at 5 min in rat brain over uptake in blood; outline: as §1
Rattus norvegicus [29] = organism: Rattus norvegicus; test: The uptake of the 131 I-labeled compound at 5 min was evaluated in rat heart as Percent of injected dose in the total organ; settings: in vivo; outline: as §2
Rattus norvegicus [30] = organism: Rattus norvegicus; test: Ratio of distribution of the [131I]-labeled compound at 5 min in rat kidney over uptake in blood; settings: other tissue; outline: as §1

SMILES: COc1cc(CC(C)NO)c(OC)cc1I (stereo not given)
- Ratio (Rattus norvegicus [1]): 12
- Dose (Rattus norvegicus [2]): 0.3%
- Dose (Rattus norvegicus [3]): 6.6%
- Dose (Rattus norvegicus [4]): 0.72%
- Dose (Rattus norvegicus [5]): 3.3%
- Dose (Rattus norvegicus [6]): 1.5%
- Dose (Rattus norvegicus [7]): 1.2%
- Ratio (Rattus norvegicus [8]): 9.5
- Dose (Rattus norvegicus [9]): 0.24%
- Ratio (Rattus norvegicus [10]): 7.5
- Dose (Rattus norvegicus [11]): 8.6%
- Dose (Rattus norvegicus [12]): 1.4%
- Dose (Rattus norvegicus [13]): 0.19%
- Ratio (Rattus norvegicus [14]): 1.9
- Dose (Rattus norvegicus [15]): 0.16%
- Dose (Rattus norvegicus [16]): 1.2%
- Ratio (Rattus norvegicus [17]): 3.6
- Dose (Rattus norvegicus [18]): 2.1%
- Dose (Rattus norvegicus [19]): 2.5%
- Dose (Rattus norvegicus [20]): 1.2%
- Dose (Rattus norvegicus [21]): 0.66%
- Ratio (Rattus norvegicus [22]): 4.5
- Ratio (Rattus norvegicus [23]): 21
- Dose (Rattus norvegicus [24]): 2%
- Dose (Rattus norvegicus [25]): 0.63%
- Ratio (Rattus norvegicus [26]): 3.9
- Dose (Rattus norvegicus [27]): 0.69%
- Ratio (Rattus norvegicus [28]): 3.6
- Dose (Rattus norvegicus [29]): 0.8%
- Ratio (Rattus norvegicus [30]): 6.8
